Test results as given in ChEMBL document CHEMBL1221205, “Structural and mechanistic basis of penicillin-binding protein inhibition by lactivicins” (Nat Chem Biol, 2007).
pIC50: −log10 of the molar value. ≈ marks a conversion by molar mass, not a printed value.

Key:
[1] = tested on: Streptococcus pneumoniae; test: Antibacterial activity against penicillin-sensitive Streptococcus pneumoniae R6 […]; type: functional
How it was run: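 Strain grown in Todd-Hewitt medium at 37 °C to OD600 0.3, then plated on Columbia blood agar with 5% horse blood containing compound at 0 to 100 µg ml-1. MIC taken as the concentration giving visible growth arrest on plates.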

[2] = tested on: Streptococcus pneumoniae; test: Antibacterial activity against penicillin-resistant Streptococcus pneumoniae 38040505 […]; type: functional
How it was run: (§1)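 Strains grown in Todd-Hewitt medium at 37 °C to OD600 0.3, then plated on Columbia blood agar with 5% horse blood containing LTV or PLTV at 0 to 100 µg ml-1. MIC taken as the concentration at visually determined growth arrest on plates. Ratio lines compare resistant-strain MIC with the R6 MIC obtained the same way.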

[3] = tested on: Streptococcus pneumoniae; test: Antibacterial activity against penicillin-resistant Streptococcus pneumoniae 4790 […]; type: functional; how it was run: as §1
[4] = tested on: Streptococcus pneumoniae; test: Antibacterial activity against penicillin-resistant Streptococcus pneumoniae 38030509 […]; type: functional; how it was run: as §1
[5] = tested on: Streptococcus pneumoniae; test: Antibacterial activity against penicillin-resistant Streptococcus pneumoniae 5204 […]; type: functional; how it was run: as §1
[6] = tested on: Streptococcus pneumoniae; test: Ratio of MIC for penicillin-resistant Streptococcus pneumoniae 38040505 to MIC for penicillin-sensitive Streptococcus pneumoniae R6; type: functional; how it was run: as §1
[7] = tested on: Streptococcus pneumoniae; test: Ratio of MIC for penicillin-resistant Streptococcus pneumoniae 4790 to MIC for penicillin-sensitive Streptococcus pneumoniae R6; type: functional; how it was run: as §1
[8] = tested on: Streptococcus pneumoniae; test: Ratio of MIC for penicillin-resistant Streptococcus pneumoniae 38030509 to MIC for penicillin-sensitive Streptococcus pneumoniae R6; type: functional; how it was run: as §1
[9] = tested on: Streptococcus pneumoniae; test: Ratio of MIC for penicillin-resistant Streptococcus pneumoniae 5204 to MIC for penicillin-sensitive Streptococcus pneumoniae R6; type: functional; how it was run: as §1
[10] = target: T1, Penicillin-binding protein 2x (Streptococcus pneumoniae serotype 4 (strain ATCC BAA-334 / TIGR4), UniProt P14677); test: Inhibition of penicillin-resistant Streptococcus pneumoniae 5204 PBP2x after 120 mins by SDS-PAGE
T1 sequence (P14677 whole entry, looked up): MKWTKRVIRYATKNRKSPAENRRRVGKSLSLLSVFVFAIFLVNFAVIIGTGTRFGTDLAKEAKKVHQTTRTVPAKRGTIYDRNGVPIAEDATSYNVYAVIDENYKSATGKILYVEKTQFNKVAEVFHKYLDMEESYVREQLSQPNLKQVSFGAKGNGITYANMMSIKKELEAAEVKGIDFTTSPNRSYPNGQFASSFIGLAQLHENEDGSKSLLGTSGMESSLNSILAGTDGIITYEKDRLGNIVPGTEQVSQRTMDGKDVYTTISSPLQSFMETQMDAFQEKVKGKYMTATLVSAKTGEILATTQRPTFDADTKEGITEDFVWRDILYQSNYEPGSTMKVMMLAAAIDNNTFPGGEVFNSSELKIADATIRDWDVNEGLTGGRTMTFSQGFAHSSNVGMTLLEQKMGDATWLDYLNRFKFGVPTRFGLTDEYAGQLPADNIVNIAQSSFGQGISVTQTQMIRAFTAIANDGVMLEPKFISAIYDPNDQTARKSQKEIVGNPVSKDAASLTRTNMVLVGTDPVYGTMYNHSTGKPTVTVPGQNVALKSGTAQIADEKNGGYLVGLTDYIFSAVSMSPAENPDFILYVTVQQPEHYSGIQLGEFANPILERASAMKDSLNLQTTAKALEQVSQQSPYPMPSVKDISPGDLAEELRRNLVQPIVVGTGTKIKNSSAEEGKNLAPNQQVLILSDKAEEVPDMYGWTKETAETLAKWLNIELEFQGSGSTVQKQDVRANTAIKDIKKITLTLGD
How it was run: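 PBP2x-5204 (0.8 µM) preincubated with LTV for 120 min, then remaining active PBP counterlabeled with 10 µM fluorescein-ampicillin for 40 min. Bands resolved by SDS-PAGE with fluorescence imaging; background subtracted. IC50 fitted from residual activity versus inhibitor concentration. Kinetic work at 30 °C in 10 mM sodium phosphate pH 7.0.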

[11] = target: T1, Penicillin-binding protein 2x; test: Inhibition of penicillin-resistant Streptococcus pneumoniae 5204 PBP2x after 60 mins by SDS-PAGE
How it was run: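 PBP2x-5204 (0.8 µM) preincubated with PLTV for 60 min in 10 mM sodium phosphate pH 7.0, 30 °C, with 1% dimethylformamide. Residual active enzyme counterlabeled with 10 µM fluorescein-ampicillin for 40 min, then analyzed by SDS-PAGE and fluorescence. IC50 fitted from background-subtracted residual activity against inhibitor concentration.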

Row | Compound | MIC [1] | MIC [2] | MIC [3] | MIC [4] | MIC [5] | Ratio [6] | Ratio [7] | Ratio [8] | Ratio [9] | pIC50 [10] | pIC50 [11]
1 | CC(=O)NC1CON(C2(C(=O)O)CCC(=O)O2)C1=O (centres undefined) [LACTIVICIN] | 2 µg/mL (≈ 7.35 µM) | 10 µg/mL (≈ 36.7 µM) | 20 µg/mL (≈ 73.5 µM) | 20 µg/mL (≈ 73.5 µM) | > 20 µg/mL | 5 | 5 | 5 | 5 | 3.82 | 
2 | CC1(C)S[C@@H]2[C@H](NC(=O)Cc3ccccc3)C(=O)N2[C@H]1C(=O)O [PENICILLIN G] | 0.01 µg/mL (≈ 0.0299 µM) | 1.5 µg/mL (≈ 4.49 µM) | 1.5 µg/mL (≈ 4.49 µM) | 2 µg/mL (≈ 5.98 µM) | 6 µg/mL (≈ 17.9 µM) | 150 | 150 | 150 | 150 |  | 
3 | O=C(COc1ccccc1)N[C@H]1CON([C@@]2(C(=O)O)CCC(=O)O2)C1=O [PHENOXYACETYL LACTIVICIN] | 15 µg/mL (≈ 41.2 µM) | 80 µg/mL (≈ 220 µM) | > 100 µg/mL | > 100 µg/mL | 90 µg/mL (≈ 247 µM) | 5.3 | 5.3 | 5.3 | 5.3 |  | 5.10
